Test results from ChEMBL document CHEMBL5724801, “EUbOPEN Chemogenomics Library - Multiplex” (2024).
Values joined by “and” are separate entries in the source; they are usually repeats but may differ in a detail not shown here. Equal values may be shown once.

Tests used:
U2OS = experiment: Multiplex assay against U2OS; format: toxicity, cell-based; details: human
Method in brief: (§1)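 Live cells carried four stains from seeding: Hoechst33342, BioTracker Green Microtubule Cytoskeleton Dye, MitoTracker Red and Annexin V Alexa Fluor 680. They were imaged on a CQ1 microscope at 37°C and 5% CO2 after compound addition. Using CellPathfinder machine-learning gating, cells were split into Hoechst high-intensity objects or normal cells, normal cells into healthy, pyknosed or fragmented nuclei, and pyknosed cells into mitotic or apoptotic; tubulin, mitochondrial-mass and membrane-permeability phenotypes are per cents of healthy-nucleus cells.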

HEK-293T = experiment: Multiplex assay against HEK293T; format: toxicity, cell-based; details: human; method in brief: as §1
[1] = 24 h, 1 µM, compound concentration 1 uM
[2] = 24 h, 10 µM, compound concentration 10 uM
[3] = 48 h, 1 µM, compound concentration 1 uM
[4] = 48 h, 10 µM, compound concentration 10 uM
[5] = 12 h, 1 µM, compound concentration 1 uM
[6] = 12 h, 10 µM, compound concentration 10 uM

## COC[C@@H](c1ccc(C(F)(F)F)cc1)N1CCN(C2(C)CCN(C(=O)c3c(C)ncnc3C)CC2)C[C@@H]1C.O=C(O)/C=C\C(=O)O [VICRIVIROC MALEATE]
U2OS; [1]
  Total Cell Count: 301 and 111
U2OS; [2]
  Population Apoptotic (%): 80% and 83%
  Population Fragmented Nuclei (%): 25%
  Population Healthy Nuclei (%): 68%
  Population Hoechst High Intensity Objects (%): 1%
  Population Membrane Permeable-Phenotype (%): 3% and 4%
  Population Mitochondria Different-Phenotype (%): 3% and 2%
  Population Mitotic Cells (%): 19% and 16%
  Population Normal (%): 98%
  Population Pyknosed Nuclei (%): 6%
  Population Tubulin-Different-Phenotype (%): 2% and 7%
U2OS; [3]
  Population Apoptotic (%): 78% and 93%
  Population Fragmented Nuclei (%): 20% and 25%
  Population Healthy Nuclei (%): 68% and 62%
  Population Hoechst High Intensity Objects (%): 3% and 1%
  Population Membrane Permeable-Phenotype (%): 3% and 13%
  Population Mitochondria Different-Phenotype (%): 2% and 11%
  Population Normal (%): 96% and 98%
  Population Pyknosed Nuclei (%): 10% and 11%
  Population Tubulin-Different-Phenotype (%): 1% and 10%
  Total Cell Count: 416 and 142
U2OS; [4]
  Population Apoptotic (%): 80% and 93%
  Population Fragmented Nuclei (%): 19% and 18%
  Population Healthy Nuclei (%): 70% and 68%
  Population Hoechst High Intensity Objects (%): 2% and 5%
  Population Membrane Permeable-Phenotype (%): 3%
  Population Mitochondria Different-Phenotype (%): 2% and 6%
  Population Normal (%): 97% and 94%
  Population Pyknosed Nuclei (%): 9% and 12%
  Population Tubulin-Different-Phenotype (%): 1% and 6%
HEK-293T; [5]
  Population Apoptotic (%): 46% and 45%
  Population Fragmented Nuclei (%): 7%
  Population Healthy Nuclei (%): 80%
  Population Hoechst High Intensity Objects (%): 9% and 5%
  Population Membrane Permeable-Phenotype (%): 0%
  Population Mitochondria Different-Phenotype (%): 47% and 51%
  Population Mitotic Cells (%): 53% and 54%
  Population Normal (%): 90% and 94%
  Population Pyknosed Nuclei (%): 12% and 11%
  Population Tubulin-Different-Phenotype (%): 27% and 17%
  Total Cell Count: 406 and 387
HEK-293T; [6]
  Population Apoptotic (%): 44% and 62%
  Population Fragmented Nuclei (%): 6% and 5%
  Population Healthy Nuclei (%): 75% and 72%
  Population Hoechst High Intensity Objects (%): 8% and 16%
  Population Membrane Permeable-Phenotype (%): 0%
  Population Mitochondria Different-Phenotype (%): 63% and 78%
  Population Mitotic Cells (%): 55% and 37%
  Population Normal (%): 91% and 83%
  Population Pyknosed Nuclei (%): 18% and 21%
  Population Tubulin-Different-Phenotype (%): 57% and 51%
  Total Cell Count: 315 and 265
HEK-293T; [1]
  Population Apoptotic (%): 30% and 31%
  Population Fragmented Nuclei (%): 9%
  Population Healthy Nuclei (%): 79% and 82%
  Population Hoechst High Intensity Objects (%): 6% and 5%
  Population Membrane Permeable-Phenotype (%): 0% and 1%
  Population Mitochondria Different-Phenotype (%): 24%
  Population Mitotic Cells (%): 69% and 68%
  Population Normal (%): 93% and 94%
  Population Pyknosed Nuclei (%): 10% and 8%
  Population Tubulin-Different-Phenotype (%): 21% and 11%
  Total Cell Count: 564 and 515
HEK-293T; [2]
  Population Apoptotic (%): 34% and 60%
  Population Fragmented Nuclei (%): 6% and 10%
  Population Healthy Nuclei (%): 80% and 77%
  Population Hoechst High Intensity Objects (%): 6% and 16%
  Population Membrane Permeable-Phenotype (%): 0%
  Population Mitochondria Different-Phenotype (%): 53% and 70%
  Population Mitotic Cells (%): 66% and 39%
  Population Normal (%): 93% and 83%
  Population Pyknosed Nuclei (%): 13% and 12%
  Population Tubulin-Different-Phenotype (%): 49% and 39%
  Total Cell Count: 406 and 310
HEK-293T; [3]
  Population Apoptotic (%): 21% and 34%
  Population Fragmented Nuclei (%): 11% and 13%
  Population Healthy Nuclei (%): 80% and 81%
  Population Hoechst High Intensity Objects (%): 2%
  Population Membrane Permeable-Phenotype (%): 1%
  Population Mitochondria Different-Phenotype (%): 13% and 11%
  Population Mitotic Cells (%): 78% and 65%
  Population Normal (%): 97%
  Population Pyknosed Nuclei (%): 7% and 5%
  Population Tubulin-Different-Phenotype (%): 12% and 8%
  Total Cell Count: 930 and 751
HEK-293T; [4]
  Population Apoptotic (%): 38% and 53%
  Population Fragmented Nuclei (%): 12% and 14%
  Population Healthy Nuclei (%): 75% and 70%
  Population Hoechst High Intensity Objects (%): 4% and 11%
  Population Membrane Permeable-Phenotype (%): 0%
  Population Mitochondria Different-Phenotype (%): 49% and 50%
  Population Mitotic Cells (%): 61% and 46%
  Population Normal (%): 95% and 88%
  Population Pyknosed Nuclei (%): 11% and 15%
  Population Tubulin-Different-Phenotype (%): 35% and 38%
  Total Cell Count: 559 and 394
